Measured values from ChEMBL document CHEMBL3227917, “Structure-activity relationships of dimeric Catharanthus alkaloids. 2. Experimental antitumor activities of N-substituted deacetylvinblastine amide (vindesine) sulfates” (J Med Chem, 1979).

What was measured:
[1] = Antitumor activity against mouse P388/VCR/I/63 cells allografted in Dublin-CDF1 mouse assessed as increase in host lifespan at 1.0 mg/kg, ip administered on days 1, 5 and 9; type: functional; details: route intraperitoneal
CHO [2] = experiment: Mitotic arrest in CHO cells assessed as increase in cell accumulation at 0.2 ug/ml; type: functional, Cricetulus griseus
In short: (§1)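 Chinese hamster ovary cells in tissue culture, scored for mitotic arrest as increase in cells in mitotic arrest over control: +++, 40–50%; ++, 15–40%; +, 10–15%; ±, 7–10%; –, 3–7%. Cytotoxicity noted separately.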

[3] = Antitumor activity against mouse P388/VCR/I/63 cells allografted in Dublin-CDF1 mouse assessed as day of host death at 1.6 mg/kg, ip administered on days 1, 5 and 9 (reference value: 10 days); type: functional; details: route intraperitoneal
[4] = Antitumor activity against mouse P1534 cells allografted in DBA2 mouse assessed as tumor growth inhibition at 1.2 mg/kg, ip administered on days 1,5 and 9; type: functional; details: route intraperitoneal, read-out: TGI
In short: (§2)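 P1534(J) leukemia implanted sc in DBA2 mice; agent given ip on days 1, 5 and 9 at 1.6, 1.2, 0.9 and 0.6 mg/kg in a single experiment. Activity scored as growth inhibition, –, 0–25%; +, 26–50%; ++, 51–75%; +++, 76–100%.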

P388/VCR [5] = experiment: Antitumor activity against mouse P388/VCR cells allografted in CD2F1 mouse assessed as increase in host lifespan at 0.648 mg/kg, ip administered on days 1, 5 and 9; type: functional; details: route intraperitoneal
In short: (§3)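 Groups of eight male CD2F1 mice bearing P388 leukemia, run at NCI. Sulfate salts given ip on days 1, 5 and 9. Read-out is percent increase in lifespan.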

[6] = Antitumor activity against mouse Gardner lymphosarcoma allografted in C3H mouse assessed as tumor growth inhibition at 0.10 mg/kg, ip administered daily for 8 to 10 days; type: functional; details: route intraperitoneal, read-out: TGI
In short: (§4)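 Gardner lymphosarcoma in C3H mice; sulfate salts unless noted, given ip daily for 8–10 days, treatment starting 8 days after tumor implantation. Tumor growth inhibition scored as –, 0–25%; +, 26–50%; ++, 51–75%; +++, 76–100%; T, lethal to ≥5 of 10 animals per group. Average of one or more tests.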

CHO [7] = experiment: Mitotic arrest in CHO cells assessed as increase in cell accumulation at 0.02 ug/ml; type: functional, Cricetulus griseus; in short: as §1
[8] = Antitumor activity against mouse Gardner lymphosarcoma allografted in C3H mouse assessed as tumor growth inhibition at 0.05 mg/kg, ip administered daily for 8 to 10 days; type: functional; details: route intraperitoneal, read-out: TGI; in short: as §4
[9] = Antitumor activity against mouse P388/VCR/I/63 cells allografted in Dublin-CDF1 mouse assessed as day of host death at 0.7 mg/kg, ip administered on days 1, 5 and 9 (reference value: 10 days); type: functional; details: route intraperitoneal
P388/S [10] = experiment: Antitumor activity against mouse P388/S cells allografted in CD2F1 mouse assessed as increase in host lifespan at 1.80 mg/kg, ip administered on days 1, 5 and 9; type: functional; details: dose 1.8 mg/kg; route intraperitoneal
In short: (§5)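 Groups of eight male CD2F1 mice, tested at the NCI. Compounds were given as sulfate salts, dosed in mg/kg ip on days 1, 5 and 9. Activity was read as percent increase in lifespan against the leukemia line.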

B16 [11] = experiment: Antitumor activity against mouse B16 cells allografted in C57BL/6 mouse assessed as prolongation of host survival at 1.20 mg/kg, ip administered on days 1,5 and 9; type: functional; details: route intraperitoneal
In short: (§6)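 B16 melanoma cells (10⁶ inoculum) implanted ip in C57BL/6 mice; groups of 10. Sulfate salts unless noted, given ip on days 1, 5 and 9. Single test. Survival prolongation is expressed as percent versus controls, with survivors counted on day 60. Toxic means deaths of ≥5 of 10 animals before the first control death.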

[12] = Antitumor activity against mouse P1534 cells allografted in DBA2 mouse assessed as tumor growth inhibition at 0.6 mg/kg, ip administered on days 1,5 and 9; type: functional; details: route intraperitoneal, read-out: TGI; in short: as §2
P388/S [13] = experiment: Antitumor activity against mouse P388/S cells allografted in CD2F1 mouse assessed as increase in host lifespan at 1.08 mg/kg, ip administered on days 1, 5 and 9; type: functional; details: route intraperitoneal; in short: as §3
P388/VCR [14] = experiment: Antitumor activity against mouse P388/VCR cells allografted in B6D2F1 mouse assessed as increase in host lifespan at 1.20 mg/kg, ip administered on days 1, 5 and 9; type: functional; details: dose 1.2 mg/kg; route intraperitoneal
In short: (§7)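 P388/VCR leukemia in groups of 10 B6D2F1 mice, run at Lilly using the cell strain received from NCI. Sulfate salts given ip on days 1, 5 and 9. Read-out is percent increase in lifespan.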

[15] = Antitumor activity against mouse P388/VCR/I/63 cells allografted in Dublin-CDF1 mouse assessed as increase in host lifespan at 1.6 mg/kg, ip administered on days 1, 5 and 9; type: functional; details: route intraperitoneal
Mus musculus [16] = experiment: Toxicity in CD2F1 mouse allografted with mouse P388/VCR cells at 3.00 mg/kg, ip administered on days 1, 5 and 9; type: organism-based; design: dose 3 mg/kg, route intraperitoneal; details: in vivo
B16 [17] = experiment: Antitumor activity against mouse B16 cells allografted in C57BL/6 mouse assessed as prolongation of host survival at 0.90 mg/kg, ip administered on days 1,5 and 9; type: functional; details: route intraperitoneal; in short: as §6
P388/S [18] = experiment: Antitumor activity against mouse P388/S cells allografted in CD2F1 mouse assessed as increase in host lifespan at 0.648 mg/kg, ip administered on days 1, 5 and 9; type: functional; details: route intraperitoneal; in short: as §3
[19] = Antitumor activity against mouse P388/VCR/I/63 cells allografted in Dublin-CDF1 mouse assessed as increase in host lifespan at 0.7 mg/kg, ip administered on days 1, 5 and 9; type: functional; details: route intraperitoneal
B16 [20] = experiment: Antitumor activity against mouse B16 cells allografted in C57BL/6 mouse assessed as prolongation of host survival at 0.60 mg/kg, ip administered on days 1,5 and 9; type: functional; details: route intraperitoneal; in short: as §6
P388/VCR [21] = experiment: Antitumor activity against mouse P388/VCR cells allografted in CD2F1 mouse assessed as increase in host lifespan at 1.80 mg/kg, ip administered on days 1, 5 and 9; type: functional; details: dose 1.8 mg/kg; route intraperitoneal; in short: as §5
[22] = Antitumor activity against mouse Gardner lymphosarcoma allografted in C3H mouse assessed as tumor growth inhibition at 0.30 mg/kg, ip administered daily for 8 to 10 days; type: functional; details: route intraperitoneal, read-out: TGI; in short: as §4
[23] = Antitumor activity against mouse Gardner lymphosarcoma allografted in C3H mouse assessed as tumor growth inhibition at 0.20 mg/kg, ip administered daily for 8 to 10 days; type: functional; details: route intraperitoneal, read-out: TGI; in short: as §4
[24] = Antitumor activity against mouse P388/VCR/I/63 cells allografted in Dublin-CDF1 mouse assessed as day of host death at 1.0 mg/kg, ip administered on days 1, 5 and 9 (reference value: 10 days); type: functional; details: route intraperitoneal
[25] = Antitumor activity against mouse P1534 cells allografted in DBA2 mouse assessed as tumor growth inhibition at 0.9 mg/kg, ip administered on days 1,5 and 9; type: functional; details: route intraperitoneal, read-out: TGI; in short: as §2
[26] = Antitumor activity against mouse P1534 cells allografted in DBA2 mouse assessed as tumor growth inhibition at 1.6 mg/kg, ip administered on days 1,5 and 9; type: functional; details: route intraperitoneal, read-out: TGI; in short: as §2
P388/VCR [27] = experiment: Antitumor activity against mouse P388/VCR cells allografted in B6D2F1 mouse assessed as increase in host lifespan at 0.90 mg/kg, ip administered on days 1, 5 and 9; type: functional; details: dose 0.9 mg/kg; route intraperitoneal; in short: as §7
CHO [28] = experiment: Mitotic arrest in CHO cells assessed as increase in cell accumulation at 0.002 ug/ml; type: functional, Cricetulus griseus; in short: as §1
Mus musculus [29] = experiment: Toxicity in CD2F1 mouse allografted with mouse P388/S cells at 3.00 mg/kg, ip administered on days 1, 5 and 9; type: organism-based; design: dose 3 mg/kg, route intraperitoneal; details: in vivo
[30] = Toxicity in iv dosed mouse assessed as lethality; type: organism-based; details: in vivo
P388/VCR [31] = experiment: Antitumor activity against mouse P388/VCR cells allografted in CD2F1 mouse assessed as increase in host lifespan at 1.08 mg/kg, ip administered on days 1, 5 and 9; type: functional; details: route intraperitoneal; in short: as §3
[32] = Antitumor activity against mouse Gardner lymphosarcoma allografted in C3H mouse assessed as tumor growth inhibition at 0.40 mg/kg, ip administered daily for 8 to 10 days; type: functional; details: route intraperitoneal, read-out: TGI; in short: as §4
P388/VCR [33] = experiment: Antitumor activity against mouse P388/VCR cells allografted in B6D2F1 mouse assessed as increase in host lifespan at 0.60 mg/kg, ip administered on days 1, 5 and 9; type: functional; details: dose 0.6 mg/kg; route intraperitoneal; in short: as §7

## CC[C@]1(O)C[C@H]2CN(CCc3c([nH]c4ccccc34)[C@@](C(=O)OC)(c3cc4c(cc3OC)N(C)[C@H]3[C@@](O)(C(=O)NCCSSCCNC(=O)[C@@]5(O)[C@H](O)[C@]6(CC)C=CCN7CC[C@@]8(c9cc([C@@]%10(C(=O)OC)C[C@@H]%11CN(CCc%12c%10[nH]c%10ccccc%12%10)C[C@](O)(CC)C%11)c(OC)cc9N(C)[C@@H]58)[C@@H]76)[C@H](O)[C@]5(CC)C=CCN6CC[C@]43[C@@H]65)C2)C1.O=S(=O)(O)O
[1]
  Activity: 115%
CHO [2]
  Activity: 15%
[3]
  Activity: 24.5 days
[4]
  inhibition in vivo at 1.2 mg/kg: 76%
P388/VCR [5]
  Activity: 50%
[6]
  inhibition in vivo at 0.1 mg/kg: 0%
CHO [7]
  Activity: 10%
[8]
  inhibition in vivo at 0.05 mg/kg: 0%
[9]
  Activity: 18.5 days
P388/S [10]
  Activity: 50%
B16 [11]
  survival at 1.2 mg/kg: 170%
[12]
  inhibition in vivo at 0.6 mg/kg: 26%
P388/S [13]
  Activity: 96%
P388/VCR [14]
  Activity: 22%
[15]
  Activity: 145%
Mus musculus [16]
  Activity: Toxic
B16 [17]
  survival at 0.9 mg/kg: 170%
P388/S [18]
  Activity: 129%
[19]
  Activity: 85%
B16 [20]
  survival at 0.6 mg/kg: 115%
P388/VCR [21]
  Activity: 33%
[22]
  inhibition in vivo at 0.3 mg/kg: 76%
[23]
  inhibition in vivo at 0.2 mg/kg: 51%
[24]
  Activity: 21.5 days
[25]
  inhibition in vivo at 0.9 mg/kg: 51%
[26]
  inhibition in vivo at 1.6 mg/kg: 76%
P388/VCR [27]
  Activity: 54%
CHO [28]
  Activity: 3%
Mus musculus [29]
  Activity: Toxic
[30]
  LD50: 6.9 mg/kg
P388/VCR [31]
  Activity: 46%
[32]
  inhibition in vivo at 0.4 mg/kg: 76%
P388/VCR [33]
  Activity: 35%
